Measured values published in paper PMC11589143 (Nature Communications, 2024).
Blank lines part the entries; values can stand above or below the substance they belong to.

What was measured:
[1] = system: HEK293T nuclear proteins (H4R3me2a interactors); assay: Proteome-wide photoaffinity capture, dimethyl labelling, LC-MS; assay type: binding, Homo sapiens; settings: |log2 fold change| > 2, P < 0.05; vs peptide without pLeu
In short: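 HEK293T cells were lysed in RSB buffer and crude nuclei resuspended in crosslinking buffer (100 mM HEPES, 1.5 mM MgCl2, 150 mM KCl, pH 7.5). Nuclei received 100 µM biotinylated pLeu peptide in the dark, then 365 nm UV on ice. After washing and sonication, proteins were captured on streptavidin and washed stringently. Only proteins quantified in both replicates were kept, with two-tailed unpaired t-test P-values.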

[2] = system: inactive mutant (H179Y/D181G/H240Y) of Mina53; assay: In vitro demethylation, dot blotting, inactive mutant Mina53; assay type: biochemical; settings: 2 h at 37 °C, cofactors
His-tagged WT Mina53 = assay: In vitro demethylation, dot blotting, WT Mina53; assay type: biochemical; settings: 2 h at 37 °C, cofactors
His-tagged Mina53 = assay: Pulldown of synthetic H4R3 peptides with purified His-tagged Mina53; assay type: binding; settings: H4R3 peptides with different R3 modifications
WT Mina53 = assay: LC-MS of in vitro demethylation products, WT Mina53; assay type: biochemical; settings: high-resolution MS
In short: (§1)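 Reaction mixtures were brought to 0.2% TFA and 2% acetonitrile (final) and desalted on C18 ZipTips (activated in 80% acetonitrile/0.1% TFA, equilibrated in 0.1% TFA). Separation was on an HSS T3 UPLC column with 0.1% formic acid in water versus acetonitrile/0.1% formic acid. Detection used positive-mode ESI TOF MS scanning 400-1500 m/z, and relative peptide abundance was compared.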

[3] = target: FITC-conjugated H4R3me2a peptide; assay: MST
[4] = system: catalytically inactive mutant Mina53; assay: LC-MS of in vitro demethylation products, mutant Mina53; assay type: biochemical; settings: high-resolution MS
In short: as §1

[5] = system: mutant Mina53 (D329A/D333A); assay: Microscale thermophoresis, mutant Mina53; assay type: binding; settings: MST; D333A/D329A mutant vs WT; n=3 independent assays
In short: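 His-tagged Mina53 was titrated from 3 nM to 0.1 mM against 25 nM FITC-labelled H4R3me2a peptide. Mixtures were incubated 15 min in 30 mM Hepes, 150 mM NaCl, pH 7.5, then loaded into glass capillaries for microscale thermophoresis. KD was fitted from the thermophoresis response.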

Mina53 = Mina53 (Homo sapiens, UniProt Q8IUF8); assay: Formaldehyde release assay; assay type: biochemical; settings: AAPT (modified NASH), ex 355 nm / em 470 nm
Chain of Mina53 (Q8IUF8 whole entry): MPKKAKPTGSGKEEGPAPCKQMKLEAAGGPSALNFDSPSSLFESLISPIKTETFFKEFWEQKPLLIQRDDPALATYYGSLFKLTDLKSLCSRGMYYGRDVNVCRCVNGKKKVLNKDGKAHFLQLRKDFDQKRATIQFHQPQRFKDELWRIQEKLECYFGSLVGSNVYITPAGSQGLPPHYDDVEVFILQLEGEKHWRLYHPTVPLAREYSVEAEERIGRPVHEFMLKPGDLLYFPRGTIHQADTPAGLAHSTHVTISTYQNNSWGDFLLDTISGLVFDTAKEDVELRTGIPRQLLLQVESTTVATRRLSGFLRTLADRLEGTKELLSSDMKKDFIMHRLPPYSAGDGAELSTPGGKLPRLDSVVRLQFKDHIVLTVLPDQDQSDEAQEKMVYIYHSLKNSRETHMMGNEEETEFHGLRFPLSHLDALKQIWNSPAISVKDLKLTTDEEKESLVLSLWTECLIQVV
In short: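 After the demethylation reaction, samples were TCA-precipitated and 1% Tris buffer was added. An equal volume of AAPT buffer was added to the supernatant and incubated 30 min at room temperature. Formaldehyde was quantified against a standard curve from serial dilutions of 37% formaldehyde. Km and kcat were fitted to the Michaelis-Menten equation.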

Chain of His-tagged Mina53 (Myc-induced nuclear antigen 53), wild type (Q8IUF8 whole entry): as above

Substance: pLeuGRme2aGKGGKGLGKGGAKKbio-NH2 [H4R3me2a-pLeu-biotin]
Enrichment of SND1, SMNDC1 and PRMT1 in pLeu-containing peptide sample [1]: enriched

Substance: APATGGV-Kme3-KPHRYRP(Biotin) [H3K36me3]
Dot-blot signal change with mutant Mina53 [2]: not mutant Mina53 | Dot-blot signal change with WT Mina53 (His-tagged WT Mina53): modestly decreased

Substance: SGR(Me2s)GKGGKGLGKGGAKRHRKVGGK(Biotin) [H4R3me2s]
Amount of peptide pulled down by Mina53 (His-tagged Mina53): in the smallest amount

Substance: SGR(Me1)GKGGKGLGKGGAKRHRKVGGK(Biotin) [H4R3me1]
Appearance of non-methylated peptide (WT Mina53; H4R3me1 peptide as substrate): modest non-methylated peptide appearance | Dot-blot signal change with mutant Mina53 [2]: not mutant Mina53 | Dot-blot signal change with WT Mina53 (His-tagged WT Mina53): drastically decreased

Substance: His-tagged Mina53 (Myc-induced nuclear antigen 53), wild type (from UniProt Q8IUF8 1-465) (enzyme)
Kd [3]: 27.6 µM

Binding affinity of mutant Mina53 [5]: drastic loss of binding | turn-over rate (kcat) (Mina53): 0.37 ± 0.08 s⁻¹
Substance: SGR(Me2a)GKGGKGLGKGGAKRHRKVGGK(Biotin) [H4R3me2a]
Peptide peak shift (to mono-methylated peptide) (WT Mina53; WT Mina53): 14 Da | Peptide peak shift with mutant Mina53 [4]: not mutant Mina53 | Dot-blot signal change with mutant Mina53 [2]: not mutant Mina53 | Dot-blot signal change with WT Mina53 (His-tagged WT Mina53): drastically decreased
